# From ChEMBL document CHEMBL4689842, “EUbOPEN Chemogenomics Library wave 1” (2021)
# System: Fibroblast
# Experiment: Multiplex assay against human fibroblast
# Assay type: toxicity, cell-based
# Method in brief: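 Phenotypes for tubulin, mitochondrial mass and membrane permeability are expressed as per cents of healthy-nucleus cells. Cells were stained live at seeding with Hoechst33342, BioTracker Green Microtubule Cytoskeleton Dye, MitoTracker Red and Annexin V Alexa Fluor 680, then imaged after compound addition on a CQ1 microscope at 37°C and 5% CO2. Machine-learning gating in CellPathfinder separated Hoechst high-intensity objects from normal cells, divided normal cells by nuclear state (healthy, pyknosed, fragmented) and divided pyknosed cells into mitotic or apoptotic.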
# [1] = 12 h, 1 µM, compound concentration 1 uM, replicate 1
# [2] = 12 h, 1 µM, compound concentration 1 uM, replicate 2
# [3] = 12 h, 10 µM, compound concentration 10 uM, replicate 1
# [4] = 12 h, 10 µM, compound concentration 10 uM, replicate 2
# [5] = 24 h, 1 µM, compound concentration 1 uM, replicate 1
# [6] = 24 h, 1 µM, compound concentration 1 uM, replicate 2
# [7] = 24 h, 10 µM, compound concentration 10 uM, replicate 1
# [8] = 24 h, 10 µM, compound concentration 10 uM, replicate 2
compound,measurement,setting,value
CCc1cccc(CC)c1NC(=O)c1nn(C)c2c1CCc1cnc(Nc3ccc(N4CCN(C)CC4)cc3OC)nc1-2,Population Apoptotic (%),[1],45%
same,Population Fragmented Nuclei (%),[1],17%
same,Population Healthy Nuclei (%),[1],47%
same,Population Hoechst High Intensity Objects (%),[1],9%
same,Population Membrane Permeable-Phenotype (%),[1],8%
same,Population Mitochondria Different-Phenotype (%),[1],72%
same,Population Mitotic Cells (%),[1],54%
same,Population Normal (%),[1],90%
same,Population Pyknosed Nuclei (%),[1],34%
same,Population Tubulin-Different-Phenotype (%),[1],75%
same,Total Cell Count,[1],142
same,Population Apoptotic (%),[2],50%
same,Population Fragmented Nuclei (%),[2],54%
same,Population Healthy Nuclei (%),[2],18%
same,Population Hoechst High Intensity Objects (%),[2],25%
same,Population Membrane Permeable-Phenotype (%),[2],0%
same,Population Mitochondria Different-Phenotype (%),[2],75%
same,Population Mitotic Cells (%),[2],50%
same,Population Normal (%),[2],74%
same,Population Pyknosed Nuclei (%),[2],27%
same,Total Cell Count,[2],59
same,Population Apoptotic (%),[3],71%
same,Population Fragmented Nuclei (%),[3],32%
same,Population Healthy Nuclei (%),[3],46%
same,Population Hoechst High Intensity Objects (%),[3],11%
same,Population Membrane Permeable-Phenotype (%),[3],2%
same,Population Mitochondria Different-Phenotype (%),[3],11%
same,Population Mitotic Cells (%),[3],28%
same,Population Normal (%),[3],88%
same,Population Pyknosed Nuclei (%),[3],20%
same,Population Tubulin-Different-Phenotype (%),[3],18%
same,Total Cell Count,[3],213
same,Population Apoptotic (%),[4],20%
same,Population Fragmented Nuclei (%),[4],51%
same,Population Healthy Nuclei (%),[4],40%
same,Population Hoechst High Intensity Objects (%),[4],21%
same,Population Membrane Permeable-Phenotype (%),[4],3%
same,Population Mitochondria Different-Phenotype (%),[4],30%
same,Population Mitotic Cells (%),[4],80%
same,Population Normal (%),[4],78%
same,Population Pyknosed Nuclei (%),[4],7%
same,Population Tubulin-Different-Phenotype (%),[4],23%
same,Total Cell Count,[4],82
same,Population Apoptotic (%),[5],80%
same,Population Fragmented Nuclei (%),[5],25%
same,Population Healthy Nuclei (%),[5],29%
same,Population Hoechst High Intensity Objects (%),[5],10%
same,Population Membrane Permeable-Phenotype (%),[5],2%
same,Population Mitochondria Different-Phenotype (%),[5],89%
same,Population Mitotic Cells (%),[5],19%
same,Population Normal (%),[5],89%
same,Population Pyknosed Nuclei (%),[5],44%
same,Population Tubulin-Different-Phenotype (%),[5],78%
same,Total Cell Count,[5],140
same,Population Apoptotic (%),[6],100%
same,Population Fragmented Nuclei (%),[6],61%
same,Population Healthy Nuclei (%),[6],11%
same,Population Hoechst High Intensity Objects (%),[6],30%
same,Population Membrane Permeable-Phenotype (%),[6],0%
same,Population Mitochondria Different-Phenotype (%),[6],100%
same,Population Mitotic Cells (%),[6],0%
same,Population Normal (%),[6],69%
same,Population Pyknosed Nuclei (%),[6],27%
same,Population Tubulin-Different-Phenotype (%),[6],100%
same,Total Cell Count,[6],63
same,Population Apoptotic (%),[7],72%
same,Population Fragmented Nuclei (%),[7],37%
same,Population Healthy Nuclei (%),[7],46%
same,Population Hoechst High Intensity Objects (%),[7],13%
same,Population Membrane Permeable-Phenotype (%),[7],4%
same,Population Mitochondria Different-Phenotype (%),[7],11%
same,Population Mitotic Cells (%),[7],27%
same,Population Normal (%),[7],86%
same,Population Pyknosed Nuclei (%),[7],16%
same,Total Cell Count,[7],262
same,Population Apoptotic (%),[8],66%
same,Population Fragmented Nuclei (%),[8],60%
same,Population Healthy Nuclei (%),[8],35%
same,Population Hoechst High Intensity Objects (%),[8],20%
same,Population Membrane Permeable-Phenotype (%),[8],6%
same,Population Mitochondria Different-Phenotype (%),[8],10%
same,Population Mitotic Cells (%),[8],33%
same,Population Normal (%),[8],80%
same,Population Pyknosed Nuclei (%),[8],3%
same,Population Tubulin-Different-Phenotype (%),[8],16%
same,Total Cell Count,[8],105
